TNAP act hiacc = activators of human TNAP at high phosphate acceptor concentration | purified TNAP, CDP-star luminescence, 1 M DEA, 30 min; hits give high values; 0 = EDTA background, 1 = DMSO-only activity | activation factor at 20 µM | 200,000 tested, under 10 active;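 active means activation factor at least 2 at 20 µM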
Target sequence (P05186 whole entry, looked up): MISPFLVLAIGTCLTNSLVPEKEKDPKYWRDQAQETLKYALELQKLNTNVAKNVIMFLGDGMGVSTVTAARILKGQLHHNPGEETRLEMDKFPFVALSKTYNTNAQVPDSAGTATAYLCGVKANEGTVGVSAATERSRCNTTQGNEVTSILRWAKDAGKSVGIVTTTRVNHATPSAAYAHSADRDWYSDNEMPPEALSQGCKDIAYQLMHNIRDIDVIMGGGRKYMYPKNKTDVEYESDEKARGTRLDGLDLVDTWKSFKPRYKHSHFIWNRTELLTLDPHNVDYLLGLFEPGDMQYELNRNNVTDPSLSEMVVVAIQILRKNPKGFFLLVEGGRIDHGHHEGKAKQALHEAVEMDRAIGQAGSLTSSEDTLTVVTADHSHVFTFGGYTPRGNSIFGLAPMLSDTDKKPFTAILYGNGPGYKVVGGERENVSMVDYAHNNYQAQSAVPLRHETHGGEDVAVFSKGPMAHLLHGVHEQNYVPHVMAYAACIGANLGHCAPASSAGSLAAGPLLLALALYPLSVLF
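Test system – human TNAP · Doses – 20 µM single point · Incubation – 30 min, room temperature · Signal – luminescent substrate turnover signal · Read-out basis – activation factor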
WT yeast gro inh = growth inhibition of WT yeast, mitochondrial fusion screen. mitochondrial fusion phenotypic screen, WT strain. inhibition, % at 10 µM. actives 2.1% (n = 190,000); in the data active means inhibition above about 58%; tested in S. cerevisiae
TNAP inh no acc = blocks human TNAP activity with no phosphate acceptor present; actives 0.26% (n = 200,000); purified TNAP, CDP-star luminescence, 30 min; P05186; AID 1012; inhibition, % at 20 µM;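 active means tissue-nonspecific alkaline phosphatase inhibition above about 50% at 20 µM in the single-dose screen, limit read from the data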;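 further: 0% = DMSO negative control and 100% = EDTA positive control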
TNAP inh hi DEA = TNAP (human) inhibition, high acceptor. P05186. purified TNAP, CDP-star luminescence, 1 M DEA. inhibition, % at 20 µM. actives 0.03% (n = 200,000);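 active means over 50% inhibition of tissue-nonspecific alkaline phosphatase at 20 µM in the single-dose screen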;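 further: plate controls were DMSO wells for no effect and EDTA-quenched wells as full inhibition for full effect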
Arbovirus anti = blocks arbovirus infection; arbovirus infection cell-based antiviral screen; inhibition, % at 10 µM; actives 0.37% (n = 200,000); in the data active means inhibition above about 30%
* = called active by the depositor; . = not tested or not shown. Compounds with a hit are over-represented: about 2.6% of the library has one in this group of screens.

SMILES	TNAP act hiacc	WT yeast gro inh	TNAP inh no acc	TNAP inh hi DEA	Arbovirus anti
O=C(c1ccncc1)N1CCN(c2ccc(F)cc2)CC1	1	-3	-2	0	-6
Cc1ccc(CSc2nn3c(=O)c(C)nnc3s2)cc1	1	-18	-8	-1	18
COc1ccc(/C=C2\SC(N3CCc4ccccc4C3)=NC2=O)cc1	1	62*	-1	-5	17
CCC(CC)C(=O)OCC(=O)NC12CC3CC(CC(C3)C1)C2	1.1	-16	-23	-8	-1
CC(Cc1ccccn1)NC(=O)CCc1nnc(C2CCCCC2)o1 (stereo not given)	1.1	3	-4	-8	12
COc1ccc(C(=O)Nc2sc3c(c2C(=O)O)CC(C)(C)OC3)cc1	1	-5	-8	-2	34*
O=C(c1ccc(Br)o1)N(Cc1ccccc1)Cc1ccccc1	1	79*	-9	-3	1
O=C(CC1CC2CCC1C2)Nc1nc(-c2ccccn2)cs1 (stereo not given)	1	74*	-45	-2	-15
C#CC[N+](C)(C)CCCCCCCCCCCC	1	78*	-4	-4	-37
NS(=O)(=O)c1ccc(CCNC(=O)CNS(=O)(=O)c2cccc(Br)c2)cc1	0.9	-9	76*	12	-1
CCCCOC(=O)CSc1nnc(-c2ccc(Cl)cc2Cl)o1	1	60*	-4	1	6
Cc1ccc(C)c(NCCC#N)c1	0.9	-1	-1	7	-4
CC1(C)OC1COc1c2ccoc2cc2oc(=O)ccc12 (stereo not given)	1.1	-13	-12	-8	-4
Cc1ccc(C(=O)N/N=C2/NC(=O)CC(C(=O)Nc3ccccc3)S2)cc1 (stereo not given)	1	20	-76	1	5
COc1ccc(Nc2nc(N3CCCCC3)c3ccccc3n2)cc1	1	75*	-7	-4	-39
O=C(/C=C/c1ccc([N+](=O)[O-])cc1)OCC(=O)N1c2ccccc2Sc2ccccc21	1	0	-17	-1	1
CC(C)N(Cc1nc(-c2ccc(Cl)cc2)no1)C(=O)CN(C)S(=O)(=O)c1ccc(Cl)cc1	1.1	44	-4	-6	3
C/C(CC(=O)Nc1ccc(Cl)cc1Cl)=N\NC(=O)C(=O)N1CCCC1	1	-1	40	3	1
CC1CC(C)CN(c2ncc3c(n2)CC(c2ccccc2)CC3=O)C1 (stereo not given)	1	71*	-5	-4	-15
Cc1ccc(NC(=O)Cn2ccc([N+](=O)[O-])n2)cc1C	1	6	-5	-1	4
Cc1cccc(N2CCN(C(c3ccccc3)c3nnnn3C(C)(C)C)CC2)c1C (stereo not given)	1	75*	-8	-4	-4
CCn1c(Cn2nnc(-c3ccccc3)n2)nnc1SCc1ccc(Cl)c(Cl)c1	1.1	79*	-12	-7	-32
O=C(O)CN1C(=O)C2C3CC(C2C1=O)C1C(c2ccc(F)cc2)c2sc(=O)[nH]c2SC31 (stereo not given)	1	3	-10	0	2
CCOC(=O)CSc1nnc(SCCN2C(=O)c3ccccc3C2=O)s1	1	-10	-4	-3	-2
Nc1n[nH]c(-c2ccccc2[N+](=O)[O-])n1	1	-19	86*	2	1
SMILES	TNAP act hiacc	WT yeast gro inh	TNAP inh no acc	TNAP inh hi DEA	Arbovirus anti
O=Cc1cn(CC(=O)N2CCc3ccccc32)c2ccccc12	1	-13	-6	-3	2
O=c1[nH]c(=O)n(Cc2ccco2)c2c1C(C(F)(F)F)(C(F)(F)F)N=C(Cc1ccccc1)N2	1	62*	-6	-1	-5
CC(C)n1c(CSCc2ccc(Cl)cc2Cl)n[nH]c1=S	1	65*	-104	-5	7
CC1(C)Cc2c(sc(NC(=O)c3ccccc3)c2C(=O)O)CO1	1	11	-5	-2	12
CCCCN1CCc2c([nH]c3c(C)cccc23)C1=O	1	-2	9	-4	-1
COc1ccc(CCc2nc(C)ccc2O)cc1	1	17	-7	1	7
CC(C)(C)c1ccc(S(=O)(=O)NCCc2ccncc2)cc1	1.1	.	-8	-5	12
CC1CN(S(=O)(=O)c2cccc(C(=O)OC/C(O)=C(\C#N)c3nc4ccccc4[nH]3)c2)CC(C)O1 (stereo not given)	1	0	-16	-1	-16
CC1(C)CC(=O)C(C=Nc2ccc3[nH]ncc3c2)=C(O)C1	1	84*	10	2	4
COc1cccc(CN2C(=O)C3CCCN3c3ccc(S(=O)(=O)N4CCOCC4)cc32)c1 (stereo not given)	1	-12	-3	-5	4
CC1CCCCN1c1nnc(NC(=O)c2cc(-c3ccc(Br)cc3)on2)s1 (stereo not given)	1	68*	-18	3	42*
COc1ccc(CN2C(=S)NC(C)(C)CC2(C)O)cc1 (stereo not given)	1	0	-1	-3	4
Cc1c(C)c2cc(Cl)c(O)c(CN3CCCC(C)C3)c2oc1=O (stereo not given)	1.1	66*	-17	-8	5
Cc1ccc(-n2nc(C)cc2Nc2ncc(Cl)cc2Cl)cc1	1	74	-5	-2	-7
CC1=CN2C(=N)/C(=C/c3ccc([N+](=O)[O-])o3)C(=O)N=C2S1	1	86*	44	2	-1
CC(Oc1ncnc2ccccc12)C(=O)Nc1cccc(S(=O)(=O)N2CCOCC2)c1 (stereo not given)	1	14	-6	-2	2
COc1ccc(OCC(=O)NNc2c3ccccc3nc3ccccc23)cc1	0.9	64*	3	8	-7
C=CCN=c1scc(C)n1/N=C/c1ccc(O)c(O)c1	0.9	-4	77*	8	-10
CC(=O)Nc1nnc(SCc2ccc(C(=O)Nc3ccccc3F)cc2)s1	1.1	0	-3	-6	5
Cc1ccc(C(=O)Nc2nc(-c3ccccc3)c(-c3ccccc3)o2)cc1	1	69*	-11	2	-7
Cc1nc(N)sc1-c1csc(N(C)c2ccc(O)cc2)n1	1.1	18	-17	-8	-27
COc1cccc(-c2nnc3sc(C4CCCCC4)nn23)c1	1.1	-11	-19	-5	4
CCCCOC(=O)c1nc(Cl)c(Cl)c(N)c1Cl	1	-7	9	-4	1
COc1cc2c(cc1NC(=O)COc1ccccc1OC)oc1ccccc12	1	2	-13	-4	4
O=c1c2c3c(sc2nc2n1CCC2)CCC3	1	61*	-8	-1	-1
SMILES	TNAP act hiacc	WT yeast gro inh	TNAP inh no acc	TNAP inh hi DEA	Arbovirus anti
CCOc1ccc(C(=O)N/N=C(\c2ccccc2)c2ccccn2)cc1	1	69*	-4	-3	-25
Cc1cccc(N2CCN(C(=O)C3COc4ccccc4O3)CC2)c1C (stereo not given)	1.1	8	-4	-5	36*
C=CCN1C(=O)/C(=C\c2ccc(OC(=O)c3ccco3)c(OC)c2)SC1=S	0.8	13	-1	23	1
O=C1CC(SCCO)C(=O)N1c1ccc(Oc2ccccc2)cc1 (stereo not given)	1	47	-2	-4	6
CSC(=S)N/N=C/c1ccc(Br)cc1	1.1	68*	-20	-6	-7
CCc1ccc(N(CC)C(=O)c2ccc3c(Cl)c4c(nc3c2)CCC4)cc1	1.1	91*	0	-5	-4

Source: PubChem BioAssay
